Results collected from several papers.
Compare with care: the assays were run in different laboratories.
Target: Mitogen-activated protein kinase 12 (MAPK12, Homo sapiens, UniProt P53778)
One construct used (P53778 1-367): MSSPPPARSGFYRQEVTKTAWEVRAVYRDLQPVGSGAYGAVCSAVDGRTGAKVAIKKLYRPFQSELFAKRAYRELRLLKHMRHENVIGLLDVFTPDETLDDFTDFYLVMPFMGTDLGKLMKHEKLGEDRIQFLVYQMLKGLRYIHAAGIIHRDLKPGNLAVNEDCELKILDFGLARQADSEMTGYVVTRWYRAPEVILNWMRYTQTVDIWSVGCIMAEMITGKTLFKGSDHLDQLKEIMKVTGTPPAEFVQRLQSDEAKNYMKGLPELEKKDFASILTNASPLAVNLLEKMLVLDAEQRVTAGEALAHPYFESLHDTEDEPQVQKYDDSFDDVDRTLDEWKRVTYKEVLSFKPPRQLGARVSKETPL

Structure (SMILES) | test | setting | measurement | value
Cc1cc(NC(=O)c2cccc3cc(-c4cccc5[nH]nc(N)c45)ccc23)ccc1F | enzyme activity, inhibitor | 0.1 µM | activity vs control | 83%
CC/C(=N\NC(=O)NCc1cccc(O)c1)c1ccc(O)c(C)c1O | enzyme activity, inhibitor | 0.1 µM | inhibition | -1.6%
CC(C)(C)c1nc2c(s1)c1nc(N)ncc1c1ccc(NS(=O)(=O)c3c(F)cccc3F)c(F)c12 | enzyme activity, inhibitor, radiometric | 1 µM | remaining activity | 100%
CCCS(=O)(=O)Nc1ccc(F)c(C(=O)c2c[nH]c3ncc(-c4ccc(Cl)cc4)cc23)c1F | enzyme activity, inhibitor | 1 µM | inhibition | < 10%
COc1cc2ncnc(Nc3ccc(Oc4ccccc4)c(C)c3C)c2cc1OC | enzyme activity, inhibitor | 1 µM | inhibition | 2%
Nc1c(C(=O)NCc2ccc(C(=O)NCCCC3CCCCC3)cc2)cnn1-c1ccccc1 | cell-free assay, competition with immobilised ligand | 0.1 µM | remaining binding | 100%
O=C1NC(=O)c2cc(Nc3ccc(F)cc3)c(Nc3ccc(F)cc3)cc21 | cell-free assay | 0.5 µM | remaining signal | 93.6%
CC(C)(O)[C@H]1CC[C@H](Nc2ccc3ncc(-c4cccc(C(F)(F)F)c4)n3n2)CC1 | enzyme activity, inhibitor | 1 µM | remaining activity | 93.8%
Cc1cnc(NC2CCOCC2)nc1-n1cnc(C(=O)NC(CN)c2cc(F)cc(Cl)c2)c1 (stereo not shown) | enzyme activity, inhibitor, radiometric | 1 µM | remaining activity | 48%
CCN(CC)CCNC(=O)c1c(C)[nH]c(/C=C2\C(=O)Nc3ccc(F)cc32)c1C | enzyme activity, inhibitor | 10 µM | inhibition | -3%
COc1cc(Nc2cnc(C#N)c(O[C@H](C)CN(C)C)n2)ncc1-c1cnn(C)c1 | enzyme activity, inhibitor, radiometric | 1 µM | remaining activity | 89%
Cn1nc(C(F)(F)F)cc1-c1cnc(N2CCc3cc(S(=O)(=O)Nc4c(F)cc(Cl)cc4F)cc(N4CCCC4=O)c32)nc1 | cell-free assay, competition with immobilised ligand | 1 µM | remaining binding | 83%
O=C(Nc1cnn(-c2csc(C(=O)NC3COC3)c2)c1)Nc1c(F)cccc1Cl | enzyme activity, inhibitor | 5 µM | remaining activity | 98.3%
CC(C)(C)C(=O)c1sc(NC2CCCCC2)nc1N | enzyme activity, inhibitor | 10 µM | remaining activity | 89%
CCOC(=O)c1cc2cc(-c3cc(C(=O)NCc4ccc(C(=O)O)cc4)nn3C)ccc2[nH]1 | cell-free assay, competition with immobilised ligand | 0.1 µM | remaining binding | 77%
Oc1ccc(-c2nc(-c3ccncc3)c(-c3ccc(F)cc3)[nH]2)cc1 | cell-free assay | 0.5 µM | remaining signal | 102%
NS(=O)(=O)c1cc(NC(=O)Cc2ccccc2)ccc1Oc1cccc(Cl)c1 | cell-free assay, competition with immobilised ligand | 1 µM | remaining binding | 100%
FC(F)c1nc2ccccc2n1-c1nc(N2CCOCC2)nc(N2CCOCC2)n1 | enzyme activity, inhibitor | 10 µM | remaining activity | 92%
Cc1ccc(Nc2nccc(N(C)c3ccc4c(C)n(C)nc4c3)n2)cc1S(N)(=O)=O | enzyme activity, inhibitor | 0.3 µM | inhibition | -5%
CN1CCN(c2cnc3c(C4CCN(C(=O)c5ccc(OC(F)(F)F)cc5N)CC4)ncnc3c2)CC1 | cell-free assay, competition with immobilised ligand | 1 µM | remaining binding | 83%
Nc1nc(NC2CCCCC2)sc1C(=O)c1ccccc1 | enzyme activity, inhibitor | 10 µM | remaining activity | 71%
Cc1sc(C(=O)NC2COC2)cc1-n1cc(NC(=O)Nc2c(F)cccc2Cl)cn1 | enzyme activity, inhibitor | 10 µM | remaining activity | 90.5%
Cc1nccc(COC(=O)N2C[C@@H]3[C@@H](CNC(=O)c4ccc5[nH]nnc5c4)[C@@H]3C2)n1 | cell-free assay, competition with immobilised ligand | 1 µM | remaining binding | 79%
Cc1ccc(NC(=O)c2ccc(C)c(C(F)(F)F)c2)cc1C#Cc1nn(C2CCC(O)CC2)c2ncnc(N)c12 (stereo not shown) | cell-free assay | 10 µM | remaining signal | 68%
O=C(Nc1cccnn1)N1CCC(=Cc2cccc(Oc3ccc(C(F)(F)F)cn3)c2)CC1 | cell-free assay, competition with immobilised ligand | 1 µM | remaining binding | 100%
O=C1Nc2ccc(Cl)cc2C1=Cc1cc(Cl)c(O)c(Cl)c1 | cell-free assay | 0.5 µM | remaining signal | 90.5%
Cc1c(NC(=O)c2cc(C(N)=O)nc3cc(F)ccc23)c(C(F)(F)F)nn1Cc1ccc(C(C)(C)C)cc1 | cell-free assay, competition with immobilised ligand | 1 µM | remaining binding | 56%
CC1CCCN1c1nccc(-c2cnn3ncccc23)n1 (stereo not shown) | binding | 1 µM | remaining binding | 90%
